The results in this text go back to ChEMBL document CHEMBL1944612, “Structural modification of ginsenoside Rh(2) by fatty acid esterification and its detoxification property in antitumor” (Bioorg Med Chem Lett, 2012).

Data set [1] is described as follows: Growth inhibition of human QSG7701 cells at 50 uM after 48 hrs by MTT assay. Particulars: read-out: GI. An outline of the steps: (§1)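 QSG-7701 human hepatocytes seeded at 5×10^3 cells/mL in 96-well plates. Compounds were dissolved in DMSO and diluted in RPMI 1640 (final DMSO <0.1%), in triplicate, for 48 h. MTT (5 mg/mL stock) was added for 2 h, and formazan was dissolved in DMSO. OD was read at 570 nm (450 nm reference). IC50 is the concentration giving 50% absorbance reduction versus vehicle control.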
On the technique in general: Tetrazolium dyes change colour on reduction, which living cells bring about.

Data set [2] is described as follows: Growth inhibition of human QSG7701 cells after 48 hrs by MTT assay. Particulars: QSG7701, 48 h. Summed up: as §1
For data set [3], the system named is Mus musculus. In words: Immunostimulatory activity in Kunming mouse xenografted with […] cells assessed as change in spleen mass at 10 mg/kg, po qd for 10 days (reference value: 6.61 +/- 1.84 mg/kg). In kind it is functional.
The test system of data set [4] is Mus musculus. The data set can be described thus: Immunostimulatory activity in Kunming mouse xenografted with […] cells assessed as change in thymus mass at 5 mg/kg, po qd for 10 days (reference value: 1.83 +/- 0.85 mg/kg). Type of data set: functional. In general terms: In xenograft studies the graft and the host belong to different species.
In data set [5] the test system is Mus musculus. In words: Immunostimulatory activity in Kunming mouse xenografted with […] cells assessed as change in thymus mass at 10 mg/kg, po qd for 10 days (reference value: 1.83 +/- 0.85 mg/kg). Type of data set: functional.
The subject of data set [6] is Mus musculus. In words: Toxicity in Kunming mouse xenografted with […] cells assessed as change in body weight at 20 mg/kg, po qd for 10 days (reference value: 24.8 +/- 1.1 g). Type of data set: organism-based. More on the design: dose 20 mg/kg, route oral. Particulars: in vivo, 240 h.
For data set [7], the system named is Mus musculus. The data set can be described thus: Immunostimulatory activity in Kunming mouse xenografted with […] cells assessed as change in spleen mass at 5 mg/kg, po qd for 10 days (reference value: 6.61 +/- 1.84 mg/kg). Type of data set: functional.
For the next data set, the system named is H22 (Mus musculus). The data set can be described thus: Antitumor activity against mouse H22 cells xenografted in Kunming mouse assessed as reduction in tumor weight at 5 mg/kg, po qd for 10 days. Particulars: 240 h.
Another data set relates to H22. The data set can be described thus: Antitumor activity against human H22 cells xenografted in Kunming mouse assessed as reduction in tumor volume at 20 mg/kg, po qd for 10 days. Particulars: 240 h, read-out: INH.
The subject of data set [8] is Mus musculus. In words: Toxicity in Kunming mouse xenografted with human H22 cells assessed as change in body weight at 20 mg/kg, po qd for 10 days (reference value: 23.4 +/- 2.8 g). In kind it is organism-based. More on the design: dose 20 mg/kg, route oral. The note with it: in vivo, 240 h.

SMILES strings stand for the structures.

As for `CCCCCCCC(=O)OC[C@H]1O[C@@H](O[C@H]2CC[C@]3(C)[C@H]4C[C@@H](OC(=O)CCCCCCC)[C@@H]5[C@@H]([C@@](C)(O)CCC=C(C)C)CC[C@@]5(C)[C@]4(C)CC[C@H]3C2(C)C)[C@H](O)[C@@H](O)[C@@H]1O`, the inhibition at 48 h, 50 µM in data set [1] is 18%. For the same compound, half-maximal inhibition in [2] (IC50) was put at 80.5 µM. Also, the Activity with Mus musculus [3] came out at 6.31 mg/g; with Mus musculus [4] it was 2.15 mg/g; with Mus musculus [5], 3.42 mg/g; in the data set on Mus musculus [6], 27.1 g; with Mus musculus [7] it was 5.27 mg/g. Further, the inhibition in vivo at 5 mg/kg in the data set with H22 (Mus musculus) came to 52%.

Regarding `O=P1(N(CCCl)CCCl)NCCCO1` (configuration not stated) [CYCLOPHOSPHAMIDE ANHYDROUS], in the data set on H22, the inhibition in vivo at 20 mg/kg came out at 72%.

Take `CC(C)=CCC[C@](C)(O)[C@H]1CC[C@]2(C)[C@@H]1[C@H](O)C[C@@H]1[C@@]3(C)CC[C@H](O[C@@H]4O[C@H](CO)[C@@H](O)[C@H](O)[C@H]4O)C(C)(C)[C@@H]3CC[C@]12C` [GINSENOSIDE RH2]: in data set [1], the inhibition at 48 h, 50 µM worked out at 83%. Besides, in data set [2], the IC50 (as a rule, the concentration that inhibits the measured activity by half) was determined as 37.3 µM. Moreover, the Activity was 5.35 mg/g with Mus musculus [3]; 2.25 mg/g with Mus musculus [4]; 2.09 mg/g in the data set with Mus musculus [5]; 23.2 g in the data set on Mus musculus [8]; 5.48 mg/g in the data set with Mus musculus [7]. The inhibition in vivo at 5 mg/kg in the data set on H22 (Mus musculus) worked out at 53%.
